Measured values from paper PMC6447837 (Cancer Science, 2019).

Key:
Aspc‐1 cells [1] = assay: Wound healing assay; type: cell-based, human; details: 18 hours
HT29 = details: HT29, Colorectal carcinoma; mean ± SD; ref Zhang et al (2016) 35; cited from earlier work
Bxpc‐3 cells [2] = assay: Wound healing assay; type: cell-based, human; details: 18 hours
Bxpc‐3 cells [3] = assay: Colony formation assay; type: cell-based, human; details: 18 days
Outline: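 Cells were seeded at 5000-8000 per well and treated with test compound the next day, from DMSO stocks diluted in medium. Medium with vehicle or compound was replaced every 4 days. Cells were then methanol-fixed and crystal violet-stained. Colonies of more than 50 cells were counted under an inverted microscope and expressed as a percentage of colony numbers. Mean of n = 3, with SD.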

BT474 = details: BT474, Breast cancer; ref Zhang et al (2016) 35; cited from earlier work
AKT = assay: Western blot, AKT phosphorylation; type: cell-based, human; details: Aspc‐1 and Bxpc‐3 cells, 12 hours
Outline: (§1)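 Aspc-1 and Bxpc-3 cells were grown overnight in complete medium and treated with test compound for 12 h. Cells were lysed in RIPA buffer and protein was quantified. Lysates were run on SDS-PAGE and transferred to PVDF, then blocked 2 h in TBS-T with 5% non-fat milk. Blots were probed for pAKT Ser473, pERK Thr202/Tyr204, pSTAT3 Tyr705, the matching total proteins and β-actin. Detection was by enhanced chemiluminescence.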

Capan‐2 = assay: MTT antiviability assay; type: cell-based; details: Homo sapiens, Capan-2, 72 h
Lyn = Lyn (Homo sapiens, UniProt P07948); assay: Radiometric kinase IC50 assay; type: biochemical
MCF‐7 = assay: MTT antiviability assay; type: cell-based; details: Homo sapiens, MCF7, 72 h
[4] = Body weight during treatment in xenograft models; type: in vivo, NOD‐SCID mice; details: Aspc‐1 and Bxpc‐3 xenograft models; 20 or 40 mg/kg/d p.o., 18 days
Outline: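 Six‑week‑old female NOD‑SCID mice received 5 × 10⁶–1 × 10⁷ cells s.c. in the right flank and were grouped (6 per group) at about 200 mm³. Test compound in 25% (v/v) PEG400 plus 5% DMSO in deionized water was given by oral gavage once daily for 18 days, alongside vehicle controls. Mean body weight with SD was recorded.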

A375 = assay: MTT antiviability assay; type: cell-based; details: Homo sapiens, A-375, 72 h
RAMOS = details: Lymphoma, ref Zhang et al (2016) 35; cited from earlier work
Aspc‐1 cells [5] = assay: Transwell invasion assay; type: cell-based, human
Outline: (§2)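 Inserts were precoated with polymerized collagen type I. Cells were seeded on the insert bottom in serum‑free medium with serial dilutions of test compound or vehicle, with 10% FBS medium in the lower chamber. After one day, cells were stained with calcein‑AM and optical sections taken at 10‑μm intervals. Invasion was scored as cells moving >20 μm into collagen; n = 3, mean with SD.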

Aspc‐1 cells [6] = assay: EdU incorporation; type: cell-based, human; details: 24 hours
Outline: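 Cells were seeded overnight at 5000-8000 per well in 96-well plates, then exposed to test compound for 24 h. Cells were then incubated with EdU followed by Hoechst, using a commercial kit per manufacturer's instructions. EdU marks proliferating cells and Hoechst marks nuclei. The read-out was the percentage of EdU-positive cells, as mean of n = 3 with SD.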

205 other kinases = assay: Radiometric kinase assay, remaining panel; type: biochemical, human; details: 205 other kinases of the panel; did not show activity
HL‐60 = details: HL‐60, Acute myeloid leukemia; mean ± SD; ref Zhang et al (2016) 35; cited from earlier work
Bxpc‐3 = assay: MTT antiviability assay; type: cell-based; details: Homo sapiens, BXPC-3, 72 h
plc/prf/5 = details: plc/prf/5, Hepatocarcinoma; ref Zhang et al (2016) 35; cited from earlier work
STAT3 [7] = assay: Immunohistochemistry of xenograft tumor tissues; type: in vivo, NOD‐SCID mice; details: Aspc‐1 and Bxpc‐3 models; LY‐1816 and dasatinib 40 mg/kg/d p.o., gemcitabine 80 mg/kg/wk; IHC
Outline: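 Six-week-old female NOD-SCID mice received 5 × 10⁶ to 1 × 10⁷ cells s.c. in the right flank. Treatment began at about 200 mm³. Test compound (40 mg/kg/d) was given once daily by oral gavage in 25% PEG400 plus 5% DMSO in water. Tumors were resected at the end of dosing. Frozen sections were immunostained and imaged by light microscopy.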

Aspc‐1 cells [8] = assay: Annexin V/PI apoptosis assay; type: cell-based, human; details: 24 hours
Outline: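 Cells were treated with a range of concentrations for 24 hours, washed with PBS, then stained with annexin V‑FITC and propidium iodide for 15 minutes in the dark. […] Early (annexin V) and late (PI) apoptotic cells are reported as percentages, mean of n = 3 with SD.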

STAT3 [9] = assay: Western blot, STAT3 phosphorylation; type: cell-based, human; details: Aspc‐1 and Bxpc‐3 cells, 12 hours
Outline: as §1

[10] = system: Miapaca‐2 metastatic model; assay: Experimental metastasis assay; type: in vivo, NOD‐SCID mice; details: 40 mg/kg/d
Outline: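 Miapaca‑2 cells (5 × 10⁶) were injected into the tail vein of 5‑ to 6‑week‑old female NOD‑SCID mice. Mice were randomized immediately into 5 groups of 6 and given test compound p.o. at 20 or 40 mg/kg, comparators, or vehicle. […] Kaplan–Meier analysis used a log rank test against control.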

Lck = Lck (Homo sapiens, UniProt P06239); assay: Radiometric kinase IC50 assay; type: biochemical
Aspc‐1 xenograft = assay: Subcutaneous xenograft model; type: in vivo, NOD‐SCID mice; details: Aspc‐1 model
Outline: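 Female NOD‑SCID mice bearing s.c. right‑flank tumors (5 × 10⁶–1 × 10⁷ cells injected) were randomized at 100–200 mm³ (6–7 per group). They received test compound in 25% PEG400/5% DMSO/water by oral gavage once daily for 18 days, or vehicle. Tumors were measured by caliper every 3 days, with volume = length × width² × 0.5.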

Bxpc‐3 cells [11] = assay: Transwell invasion assay; type: cell-based, human
Outline: as §2

Chain of Lyn (P07948 whole entry): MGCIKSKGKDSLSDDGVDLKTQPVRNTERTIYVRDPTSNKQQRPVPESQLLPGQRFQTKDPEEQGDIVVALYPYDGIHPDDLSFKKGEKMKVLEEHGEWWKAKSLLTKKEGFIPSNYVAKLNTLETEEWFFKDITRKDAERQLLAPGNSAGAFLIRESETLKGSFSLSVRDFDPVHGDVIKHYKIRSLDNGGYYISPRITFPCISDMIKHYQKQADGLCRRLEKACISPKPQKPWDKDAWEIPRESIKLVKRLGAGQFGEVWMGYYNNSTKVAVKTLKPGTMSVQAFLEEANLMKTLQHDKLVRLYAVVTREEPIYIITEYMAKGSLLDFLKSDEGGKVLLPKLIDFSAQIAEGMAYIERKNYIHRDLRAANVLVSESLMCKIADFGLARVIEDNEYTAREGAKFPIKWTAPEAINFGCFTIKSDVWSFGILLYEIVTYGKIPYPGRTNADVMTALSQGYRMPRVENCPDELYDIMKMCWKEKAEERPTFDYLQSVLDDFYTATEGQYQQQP
Chain of Lck (P06239 whole entry): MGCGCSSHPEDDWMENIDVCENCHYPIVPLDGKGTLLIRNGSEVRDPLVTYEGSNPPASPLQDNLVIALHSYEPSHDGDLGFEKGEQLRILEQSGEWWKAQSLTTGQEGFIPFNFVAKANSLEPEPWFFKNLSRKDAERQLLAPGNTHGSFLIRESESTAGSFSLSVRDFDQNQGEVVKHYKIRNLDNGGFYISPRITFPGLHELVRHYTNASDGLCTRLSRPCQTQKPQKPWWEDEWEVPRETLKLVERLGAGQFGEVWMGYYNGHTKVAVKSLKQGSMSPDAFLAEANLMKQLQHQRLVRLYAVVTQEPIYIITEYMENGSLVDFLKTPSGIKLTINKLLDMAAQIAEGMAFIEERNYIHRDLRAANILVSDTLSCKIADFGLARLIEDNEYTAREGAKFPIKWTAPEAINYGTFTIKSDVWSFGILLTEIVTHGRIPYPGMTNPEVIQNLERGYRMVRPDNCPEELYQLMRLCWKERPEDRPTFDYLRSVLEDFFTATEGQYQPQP

Cc1ccc(NC(=O)c2ccc(C)c(C(F)(F)F)c2)cc1C#Cc1nn(C2CCC(O)CC2)c2ncnc(N)c12 (centres unmarked) [LY‐1816, N‐(3‐((4‐amino‐1‐(4‐hydroxycyclohexyl)‐1H‐pyrazolo[3,4‐d]pyrimidin‐3‐yl)ethynyl)‐4‐methylphenyl)‐4‐methyl‐3‐(trifluoromethyl)benzamide]
cell migration (Aspc‐1 cells [1]): dose‐dependently reduced cell migration
IC50 (HT29): 231 ± 12 nM
cell migration (Bxpc‐3 cells [2]): dose‐dependently reduced cell migration
colony growth (Bxpc‐3 cells [3]): significantly inhibited the colony growth
IC50 (BT474): > 10000 nM
phosphorylation of AKT (AKT): very weak or no impact on the phosphorylation of ERK and AKT
IC50 (Capan‐2): 97 ± 14 nM
IC50 (Lyn): 4 nM
IC50 (MCF‐7): > 10000 nM
body weight [4]: no significant decrease in body weight
IC50 (A375): 134 ± 2 nM
IC50 (RAMOS): ~10000 nM
cell invasion (Aspc‐1 cells [5]): significantly suppressed the invasion
DNA replication (EdU) (Aspc‐1 cells [6]): dose‐dependently suppress the DNA replication
IC50 (205 other kinases): > 10000 nM
IC50 (HL‐60): 31 ± 12 nM
IC50 (Bxpc‐3): 58 ± 11 nM
IC50 (plc/prf/5): ~10000 nM
phosphorylation of STAT3 in tumor tissues (STAT3 [7]): evidently reduced the phosphorylation of Src and STAT3
apoptosis (annexin V and PI‐positive populations) (Aspc‐1 cells [8]): significantly increased the annexin V and PI‐positive populations
phosphorylation of STAT3 (STAT3 [9]): significantly inhibit STAT3 phosphorylation
mice alive at day 105 [10]: 33%
IC50 (Lck): 14 nM
tumor‐inhibition rate (Aspc‐1 xenograft; 40 mg/kg daily, orally, 18 days): > 90%
antitumor activity (Aspc‐1 xenograft; LY‐1816 20 or 40 mg/kg/d p.o., dasatinib 40 mg/kg/d p.o., gemcitabine 80 mg/kg once a week): dose‐dependent tumor inhibitory activities
cell invasion (Bxpc‐3 cells [11]): significantly suppressed the invasion
